# In the library only some 2.3% were active in any assay of this set; here they are far more common.
# ZTA counter: counter-screen for EBNA-1 inhibitors: inhibitors of Epstein-Barr virus ZTA; P03206; 320,000 tested, 0.15% active; AID 2234; ZTA-DNA binding, fluorescence polarization; inhibition, % at 11 µM; in the data active = inhibition above about 33%
# Target sequence (P03206 whole entry, looked up): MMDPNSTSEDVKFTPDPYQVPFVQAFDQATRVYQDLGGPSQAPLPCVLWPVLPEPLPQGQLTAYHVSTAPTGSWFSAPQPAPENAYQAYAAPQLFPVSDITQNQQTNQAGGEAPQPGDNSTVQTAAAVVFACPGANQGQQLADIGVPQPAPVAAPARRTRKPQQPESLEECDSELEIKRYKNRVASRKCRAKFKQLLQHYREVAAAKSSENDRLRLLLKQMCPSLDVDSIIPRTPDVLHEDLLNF
# core dimer inh: inhibitors of HCV core protein dimerization, primary screen, biochemical, TR-FRET, high-throughput; TR-FRET GST/Flag-core106 dimerization, 1536-well; inhibition, % at 5 µM; 300,000 tested, 0.33% active; AID 1899, 2009;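 active = inhibition above the mean of all tested compounds plus 3 SD, set per screening campaign, cut at about 45% in these data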
#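 System: GST-tagged and Flag-tagged HCV core protein residues 1-106 / Input: core106 proteins, GST 13.5 nM and Flag 17 nM / Buffer or medium: KF-containing HEPES buffer, pH 7.45, DTT, CHAPS, BSA / Probe or stimulus: Eu-anti-GST and XL665-anti-Flag labelled anti-tag antibodies / Schedule: 4 h, 22.5 °C incubation / Technique: TR-FRET 671 and 617 nm emission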
# EBNA-1 inhibitor: EBNA-1 DNA-binding inhibitors, primary screen, biochemical, fluorescence polarization; inhibition, % at 14.8 µM; 300,000 tested, 0.34% active; in the data active = inhibition above about 28%
# HCV NS3 hel inh: inhibitors of HCV NS3 helicase, primary screen, biochemical, Cy5 molecular beacon fluorescence | 290,000 tested, 0.56% active | inhibition, % at 10.9 µM | NS3 helicase DNA unwinding | Hepatitis C virus NS3 helicase;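 active = inhibition above the mean of all tested compounds plus 3 SD, set per campaign, cut at about 35% in these data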
#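 System: HCV NS3 helicase fragment; control set: DMSO and thioflavine S; technique: Cy5 fluorescence at 0 and 60 min, beacon hairpin quenching; reagent: beacon DNA duplex substrate plus ATP; replicates: singlicate; schedule: 1 h reaction at 25 °C, ATP-initiated; medium: MOPS buffer pH 6.5 with MgCl2, DTT, Tween20, BSA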
# EBV gp42 inh: Epstein-Barr virus gp42 inhibitors, primary screen, biochemical, uHTS, fluorescence polarization; Glycoprotein 42 (Epstein-Barr virus (strain AG876)), Q1HVG2; Fluorescence polarization binding assay, mP read-out; inhibition, % (tested at 21.74 µM); 220,000 tested, 0.42% active; AID 1085, 2008; in the data active = inhibition above about 50%
# Target sequence (Q1HVG2 whole entry, looked up): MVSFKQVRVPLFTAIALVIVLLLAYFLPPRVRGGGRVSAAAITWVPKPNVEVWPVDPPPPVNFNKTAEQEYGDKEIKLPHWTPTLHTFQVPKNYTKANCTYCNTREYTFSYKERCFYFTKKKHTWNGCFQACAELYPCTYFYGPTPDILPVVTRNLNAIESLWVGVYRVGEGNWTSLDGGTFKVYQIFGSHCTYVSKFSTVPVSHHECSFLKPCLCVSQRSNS
# GPR7 antagonist: GPR7 receptor antagonists, primary screen, cell-based, fluorescence, single concentration; AID 1861, 2009; GPR7-expressing cells, fluorescence antagonist assay; inhibition, % at 4.4 µM; 290,000 tested, 1.1% active; in the data active = inhibition above about 16%, passing the limit was not always enough;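 also: cells stimulated with the agonist NPW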
# Numbers stand for hits; – = inactive; · = not tested or not shown.
SMILES,ZTA counter,core dimer inh,EBNA-1 inhibitor,HCV NS3 hel inh,EBV gp42 inh,GPR7 antagonist
COc1cc(NC(=S)NC(=O)c2ccc(C(C)(C)C)cc2)ccc1NC(=O)c1cccs1,–,–,–,–,–,–
CC1CCCCC1NC(=O)CN1CCC(NC(=O)c2cccc(F)c2)CC1 (centres undefined),–,–,–,–,·,–
Cc1cccc(C)c1NC(=O)CSc1nc(C)c(CC(=O)c2ccc(Br)cc2)c(C)c1C#N,–,69.9,–,–,–,–
CCOc1ccc(/C=N/NC(=O)CN2CCCCC2)cc1OCC,–,–,–,–,·,–
CC1CCc2c(sc3nc(CN4CCOCC4)nc(NS(=O)(=O)c4cccc([N+](=O)[O-])c4)c23)C1 (centres undefined),–,–,–,–,59,–
Cc1ccccc1NS(=O)(=O)c1ccc(C)c(NS(C)(=O)=O)c1C,–,–,–,–,–,–
CCN(CC)C(=O)CSc1nnc2nnc3cc(OC)ccc3n12,–,–,–,–,124,–
O=C(c1ccc(S(=O)(=O)N2CCCCCC2)cc1)N1CCN(c2ccccc2F)CC1,–,–,–,–,·,–
Cc1ccccc1NC(=O)Nc1nc2ccc(S(C)(=O)=O)cc2s1,38,–,155,–,–,–
O=C(c1ccccc1)c1ccc2nc(-c3ccco3)c(-c3ccco3)nc2c1,–,47,–,–,–,–
O=C(C1=NN(c2ccccc2)C2C(=O)N(c3ccc(Cl)cc3)C(=O)C12)c1ccccc1 (centres undefined),–,–,–,–,67.1,–
CC(OC(=O)c1ccc(NC(=O)CC#N)cc1)C(=O)Nc1ccc(Oc2ccccc2)cc1 (centres undefined),–,47,–,–,·,–
O=C(O)C1=CC(=C(c2ccc(O)c(C(=O)O)c2)c2ccc(O)c(C(=O)O)c2)C=CC1=O,111,77,93,·,·,·
CN(c1ccc(Cl)cc1)c1cc(=O)n(C)c2ccccc12,–,67.5,–,–,–,–
Cc1ccc(C2=CC(c3ccc(C)cc3)n3ncnc3N2)cc1 (centres undefined),–,–,–,·,·,·
Nc1ncccc1OCc1ccc(Br)cc1,–,–,–,–,–,–
COc1cc(NC(=O)c2ccc3c(c2)OCCO3)ccc1NC(=O)c1cccs1,–,–,–,–,–,–
Cc1ccc(CNCC2CCCO2)o1 (centres undefined),–,–,–,–,–,19
COCCCNCCOCCOc1ccc(Cl)cc1C(C)(C)C,–,–,–,–,–,35.2
CC(=O)N1c2ccccc2C(=O)C1N(C)c1ccc(C)cc1 (centres undefined),–,–,–,–,·,–
COc1ccc(Cc2nnc(NC(=O)Cc3cccs3)s2)cc1OC,–,74,–,–,68,–
CC1CCN(C(=O)CN(c2ccccc2)S(=O)(=O)N(C)C)CC1,–,–,–,–,–,21
Nn1c(SCC(=O)Nc2cccc(F)c2)nnc1C1CCCCC1,–,–,–,–,–,–
O=C(c1ccc(C#CC2(O)CCCCC2)cc1)N1CCN(Cc2ccccc2)CC1,–,–,–,–,–,–
CCOc1ccc(NC(=O)CCC(=O)NNS(=O)(=O)c2ccccc2[N+](=O)[O-])cc1,–,–,–,–,–,–
SMILES,ZTA counter,core dimer inh,EBNA-1 inhibitor,HCV NS3 hel inh,EBV gp42 inh,GPR7 antagonist
O=C(Nc1ccc(Cl)c([N+](=O)[O-])c1)c1cnccn1,–,55,–,–,–,–
CC(C)(C)c1ccc2c(c1)N(CC(=O)N1CCOCC1)C(=O)CO2,–,–,–,–,·,–
CCOc1ccc(S(=O)(=O)N2CCc3ccccc3C2)cc1,–,–,–,–,–,19.8
O=C(CSc1ccsc1[N+](=O)[O-])N1CCN(c2ccc(Cl)cc2)CC1,–,66.7,–,–,–,–
CN(C)S(=O)(=O)c1cccc(-c2nn(-c3ccccc3)cc2/C=C2\SC(=S)NC2=O)c1,–,52.5,–,–,–,–
Cc1cccn2cc(-c3ccc4c(c3)NC(=O)CO4)nc12,–,–,–,–,–,–
O=C(NC(=S)NC1CCSC1=O)c1cccc([N+](=O)[O-])c1 (centres undefined),–,–,–,–,·,–
COc1ccc(F)cc1C(=O)C1CCCN(Cc2cccn2-c2ccccn2)C1 (centres undefined),–,–,–,–,–,19
Cc1nn(C)c(C)c1CN(C)C(=O)C1c2ccccc2Oc2ccccc21,–,–,–,–,81.4,–
CC(=O)NNC(=O)CN1C(=O)/C(=C/c2ccccc2)SC1=S,–,–,–,–,–,20.8
O=c1cc(-c2ccccc2)cc(-c2ccccc2)n1CCO,–,–,–,·,·,·
CSc1nc(NCCOCCO)c2sc3nc(-c4ccco4)c4c(c3c2n1)CCC4,–,87,–,–,–,–
Cc1nc2ccc(S(=O)(=O)N(C)CC(=O)NCc3ccc(N(C)C)cc3)cc2s1,–,–,–,–,·,–
Cc1ccccc1NC(=O)CSc1ccsc1[N+](=O)[O-],–,–,–,–,70.4,–
COc1ccc2c3c(cccc13)C(=O)N(O)C2=O,–,–,–,–,75,–
C#CCn1cc(C=C2C(=O)c3ccccc3C2=O)c2ccccc21,·,·,·,–,95,–
O=[N+]([O-])C(=C1Nc2ccccc2N1)/C(Cl)=C(/Cl)Br,–,–,–,–,–,–
Cc1cccc(OC2CCN(Cc3nc(CC4CC4)no3)CC2)c1,–,–,–,–,–,20
CCOc1ccc(-c2c(C#N)c(N)nc3sc(C(=O)c4ccccc4)c(N)c23)cc1,–,–,–,–,70.2,–
Cn1nnnc1SCC(=O)N1CCN(c2ccc(Cl)cc2)CC1,–,–,–,–,–,15.8
O=C(CCNC(=O)c1ccc(Br)cc1)NCc1ccncc1,–,–,–,·,·,·
CCN(CC)C(=O)CSc1nc2ccccc2c(=O)n1-c1cccc(OC)c1,–,–,–,–,–,–
CCN(CC)C(=O)CC(c1cc(OC)c(OC)c(OC)c1)c1c(OC)cc(OC)c2ccc(=O)oc12 (centres undefined),–,–,–,·,–,·
CC(=O)N(C(C)=O)N1C(=O)c2cccc3c(N4CCOCC4)ccc(c23)C1=O,–,–,–,–,–,–
CSc1nsc2nc(=O)c(/C=C3\C(C)=Nc4ccccc43)c(N)n12,·,·,·,–,–,–
CC(C1CC2CCC1C2)N1CC(O)=C(c2nc3ccccc3[nH]2)C1=N (centres undefined),–,–,–,–,–,21
COc1ccccc1NC(=O)CCCN1C(=O)C2CC=CCC2C1=O (centres undefined),–,–,–,–,·,–

# Screens (PubChem BioAssay)
